NPY-Y1 antag – NPY-Y1 (human) receptor antagonism | P25929 | HEK293-CNG Y1 cells, membrane potential fluorescence; NPY at EC95, then isoproterenol | inhibition, % at 3.6 µM | 200,000 compounds, 1% hits;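 active = inhibition above the campaign mean inhibition of all tested compounds plus 3 SD, cut at about 20% in these data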
Target sequence (P25929 whole entry, looked up): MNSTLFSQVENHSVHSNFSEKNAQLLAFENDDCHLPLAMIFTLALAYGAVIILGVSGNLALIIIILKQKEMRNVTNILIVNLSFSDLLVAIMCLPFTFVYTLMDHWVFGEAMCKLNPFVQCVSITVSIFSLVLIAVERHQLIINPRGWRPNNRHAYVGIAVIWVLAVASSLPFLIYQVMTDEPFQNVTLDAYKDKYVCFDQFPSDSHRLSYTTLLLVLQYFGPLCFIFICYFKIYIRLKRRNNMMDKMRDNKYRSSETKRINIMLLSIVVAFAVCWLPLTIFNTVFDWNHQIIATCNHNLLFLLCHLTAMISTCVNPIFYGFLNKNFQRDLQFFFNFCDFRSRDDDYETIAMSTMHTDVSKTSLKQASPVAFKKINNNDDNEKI
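material = HEK293 cells with Y1 receptor plus CNG channel | also added = NPY 25 nM then isoproterenol 1 µM plus Ro 20-1724 25 µM | schedule = dye 3 h, compound 60 min room temperature, stimulation 45 min | measured by = membrane potential fluorescence | benchmarks = high control isoproterenol alone, low control NPY with isoproterenol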
NPY-Y1 PAM-ag – human NPY-Y1 potentiation or agonism, primary screen; P25929; NPY-Y1 expressing cells, potentiator/agonist activation; activation, % at 3.6 µM; 220,000 compounds, 0.37% hits; AID 1304; in the data active = activation above about 33%, passing the limit was not always enough;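 also: cells stimulated with NPY at EC10 then isoproterenol at EC100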
Wee1 degr inh – human Wee1 degradation inhibition, primary screen. HeLa Luc-Wee1K328M stability, luciferase luminescence; 100% = proteasome inhibitor MG132 effect. reporter increase, % at 5 µM. 220,000 compounds, 1.2% hits;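 active = activation above the mean of all tested compounds plus 3 SD, set per screening run, cut at about 8.8% in these data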;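 also: cells exposed to compound for 20 h before luminescence read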
NPY-Y2 PAM-ag – potentiates or activates human NPY-Y2 receptor; P49146; cells expressing NPY-Y2, potentiator/agonist read-out; activation, % at 3.6 µM; 220,000 compounds, 0.45% hits; AID 1359; in the data active = activation above about 27%;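 also: cells stimulated with NPY near EC25 plus isoproterenol at EC100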
Target sequence (P49146 whole entry, looked up): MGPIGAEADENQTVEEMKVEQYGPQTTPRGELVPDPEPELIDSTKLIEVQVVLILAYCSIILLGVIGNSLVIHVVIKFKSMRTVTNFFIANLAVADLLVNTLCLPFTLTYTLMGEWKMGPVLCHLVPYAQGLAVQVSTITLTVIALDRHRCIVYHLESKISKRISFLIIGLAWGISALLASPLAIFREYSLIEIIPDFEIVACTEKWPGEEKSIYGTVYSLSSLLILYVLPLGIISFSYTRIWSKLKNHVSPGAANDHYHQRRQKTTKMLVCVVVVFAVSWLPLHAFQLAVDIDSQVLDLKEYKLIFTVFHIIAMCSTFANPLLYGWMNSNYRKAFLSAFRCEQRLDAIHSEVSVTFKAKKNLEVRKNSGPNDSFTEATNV
Hsp70 act – transcriptional activators of Hsp70. HeLa Hsp70 promoter luciferase reporter, luminescence; scaled: vehicle 0, proteasome-inhibitor control 100%. activation, % at 10 µM. 200,000 compounds, 0.04% hits. AID 1203;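 active = activation above the mean across all tested compounds plus 3 SD, cutoff set per campaign, cut at about 5.5% in these data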
NPY Y2 blocker – antagonists of human neuropeptide Y receptor Y2 | P49146 | NPY-Y2 expressing cells, antagonist mode | inhibition, % at 2.7 µM | 140,000 compounds, 0.99% hits | AID 793; in the data active = inhibition above about 17%
Large screens that a line does not name were inactive; ! = repeats disagree. An excerpt weighted towards active compounds, which were near 3% of everything screened.

NC(=O)c1ccccc1NC(=O)NC1CCCCC1	Wee1 degr inh 11
CCCCn1c2c(c(=N)c3ccccc31)CCC2	none (no result: NPY-Y1 antag, Hsp70 act, NPY Y2 blocker)
Cc1ccc(NCC(=O)c2ccc([N+](=O)[O-])cc2)cc1	Wee1 degr inh 9.4 (no result: NPY Y2 blocker)
OC(CCN1CCOCC1)(c1ccc(Cl)cc1)C1CCCCC1 (stereo not given)	none
COc1ccc(NS(=O)(=O)c2cc(OCC(N)=O)c(C)cc2Cl)cc1	none
Cc1ccc(NC(=O)Nc2cccs2)c(Cl)c1	none
O=C(Nc1cccc(Cl)c1N1CCCC1)c1ccc(Br)o1	NPY-Y1 antag 33.0, NPY Y2 blocker 33.0
Cc1ccc(/C=N/NC(=O)Cn2nc(C)c([N+](=O)[O-])c2C)o1	Wee1 degr inh 9.6 (no result: NPY-Y1 antag, Hsp70 act, NPY Y2 blocker)
O=C(N/N=C\c1cc(Br)ccc1O)c1ccc(S(=O)(=O)N2CCCCC2)cc1	Wee1 degr inh 9.1
c1ccc(OCCOCCN2CCN(C(c3ccccc3)c3ccccc3)CC2)cc1	none
O=C(NC(Cc1c[nH]c2ccccc12)C(=O)N/N=C/c1ccc(Cl)cc1)c1cccs1 (stereo not given)	none (no result: NPY Y2 blocker)
C/C=C1\C(OC2OC(CO)C(O)C(O)C2O)OC=C(C(=O)OC)C1CC(=O)OCC1C(C)C(OC(=O)CC2C(C(=O)OC)=COC(OC3OC(CO)C(O)C(O)C3O)/C2=C\C)CC1C(CO)CO (stereo not given)	none (no result: NPY Y2 blocker)
CCn1c(SCC(=O)NCc2ccccc2)nc2nc3c(cc2c1=O)CCCC3	none (no result: NPY Y2 blocker)
CC1(C)CC(=O)C2=C(C1)OC(N)=C(C#N)C2C1C=CCCC1 (stereo not given)	none
CN(C)/C=C(/C(=O)c1ccc(Cl)cc1Cl)S(=O)(=O)c1ccccc1	Wee1 degr inh 9.6
Cc1cc(C)n2nc(C(=O)N/N=C/c3cccc(Cl)c3)nc2n1	none (no result: NPY-Y1 antag, Hsp70 act, NPY Y2 blocker)
Cc1cc(C)c(NC(=O)CN2C(=O)NC(CCc3ccccc3)C2=O)c(C)c1 (stereo not given)	Wee1 degr inh 11 (no result: NPY Y2 blocker)
Cc1noc(C)c1COc1cccc(C(=O)OCC(=O)N2CC(=O)Nc3ccccc32)c1	Wee1 degr inh 18
COC(=O)Cn1cnc2ccccc2c1=O	none
CCc1ccccc1NC(=S)N(CCN(C)C)Cc1cccs1	none (no result: NPY Y2 blocker)
COc1ccc(COCC(O)CN2CCOCC2)cc1OC (stereo not given)	NPY-Y1 PAM-ag 54, NPY-Y2 PAM-ag 79
CCCN1CCC(=NNc2ccc(C(=O)O)cc2)CC1	none (no result: NPY Y2 blocker)
Fc1ccc(-c2nc(-c3cccs3)no2)cc1	Wee1 degr inh 15 (no result: NPY-Y1 antag, Hsp70 act, NPY Y2 blocker)
CC(C)C[C@H](NC(=O)CCCn1nnc2ccccc2c1=O)C(=O)O	none (no result: NPY-Y1 antag, Hsp70 act, NPY Y2 blocker)
Cn1c(SCC(=O)NCC2CCCO2)nnc1-c1ccc(S(=O)(=O)N2CCCC2)cc1 (stereo not given)	none
O=C(CSc1nnnn1-c1ccc2c(c1)OCCO2)N1CCN(C(=O)c2ccco2)CC1	none (no result: NPY Y2 blocker)
CCCCCCCCCCCC(=O)NC(C(=O)O)C(O)c1ccccc1 (stereo not given)	none (no result: NPY Y2 blocker)
COc1ccc(/C=C/C(=O)c2ccc3c(c2)OCO3)c(OC)c1	Wee1 degr inh 29
Cc1cc(N/N=C/c2ccccc2Cl)nc(NCc2ccccc2)n1	NPY-Y1 antag 25, NPY Y2 blocker 19
COc1ccc(-c2[nH]ncc2CN2CCCO2)c(F)c1	none (no result: NPY Y2 blocker)
COC(=O)c1ccc(CSc2ncnc3c2nnn3-c2ccc(OC)cc2)o1	Wee1 degr inh 11.8
Cc1cc(Cl)c(S(=O)(=O)Nc2cccc(O)c2)cc1OCC(N)=O	Wee1 degr inh 9.9
Cc1ccc(O)c(NC(=O)CCC2CCCCC2)c1	Wee1 degr inh 9.1
Cc1ccccc1NC(=O)/C(=C/c1ccccc1)c1ccccc1	NPY-Y1 antag 21.1, NPY Y2 blocker 17.9
COC(=O)c1ccccc1NC(=O)COC(=O)CSc1nnc(N)s1	none (no result: NPY Y2 blocker)
Cc1cc2cc(CNC(=S)Nc3ccc(OC(F)(F)F)cc3)ccc2[nH]1	none
COC(=O)c1c(NC(C)=O)sc(C(=O)Nc2ccccc2)c1C	Wee1 degr inh 9.1 (no result: NPY Y2 blocker)
Cc1cc(NC(=O)c2cc3n(n2)C(C(F)(F)F)CC(c2ccco2)N3)no1 (stereo not given)	Wee1 degr inh 9.9
O=C(O)Cn1cnc2ccccc2c1=O	Wee1 degr inh 9.6
CCOc1ccc2c(c1)S/C(=C\c1cccs1)C(=O)N2	Wee1 degr inh 9.0 (no result: NPY-Y1 antag, Hsp70 act, NPY Y2 blocker)
COc1ccc(Cc2nc3ccccc3n2C)cc1	none (no result: NPY Y2 blocker)
CCOCCCNC(=O)CN1C(=O)/C(=C/c2ccccc2)Sc2ccccc21	none
O=C(O)c1cc(NN=Nc2ccc(Br)cc2)cc([N+](=O)[O-])c1	none (no result: NPY-Y1 antag, Hsp70 act, NPY Y2 blocker)
CC(=O)n1cc(N(C(=O)CCl)c2ccc(Cl)cc2)c2ccccc21	NPY-Y1 PAM-ag 66, NPY-Y2 PAM-ag 50 (no result: NPY-Y1 antag, Hsp70 act, NPY Y2 blocker)
O=C(CCCN1C(=O)/C(=C\c2cccs2)SC1=S)NNC(=O)c1cccnc1	Wee1 degr inh 10.4 (no result: NPY Y2 blocker)
CCn1nc(C)c(Br)c1C(=O)Sc1ccccc1Cl	none (no result: NPY-Y1 antag, Hsp70 act, NPY Y2 blocker)
COC(=O)c1ccccc1NC(=O)NC1CCCC1	Wee1 degr inh 9.5 (no result: NPY Y2 blocker)
COc1ccc(CCNC(=O)COC(=O)CCC(=O)c2ccc(F)cc2)cc1	Wee1 degr inh 11 (no result: NPY Y2 blocker)
COCCNC(=O)NC(=O)CSc1nc(C)c(C)c(C)n1	none (no result: NPY Y2 blocker)
CCn1ccc(C(=O)NC2=C(C#N)CCC2)n1	Wee1 degr inh 9.7
COC(=O)Nc1ccc(S(=O)(=O)N2CCCC(C(=O)Nc3cccc4c3OCCO4)C2)cc1 (stereo not given)	none
CCOc1cc(C)c(Cl)cc1S(=O)(=O)NCCOC	Wee1 degr inh 9.5
Cc1cc(NC(=O)C(C)C)ncc1NC(=O)Cc1ccccc1	Wee1 degr inh 10
COc1ccc(Nc2oc(-c3ccc(F)cc3)nc2C#N)cc1	Wee1 degr inh 9.3 (no result: NPY-Y1 antag, Hsp70 act, NPY Y2 blocker)
CNS(=O)(=O)c1cccc(C(=O)OCC(=O)Nc2cc(F)ccc2F)c1	none (no result: NPY Y2 blocker)
Cc1ccc(NC(=O)c2ccc(F)cc2F)cc1NS(C)(=O)=O	Wee1 degr inh 9.2 (no result: NPY-Y1 antag, Hsp70 act, NPY Y2 blocker)
Cc1ccc(-c2nc3cc(NC(=O)C(C)C)ccc3o2)cc1	Wee1 degr inh 25
Brc1ccc(OCc2nnc(SCC3CCCCC3)o2)cc1	none
O=C(C1CCC1)N1CCc2cc(S(=O)(=O)NCC3COc4ccccc4O3)ccc21 (stereo not given)	NPY-Y1 antag 24.1, NPY Y2 blocker 19.5
O=C(CCCN1C(=O)/C(=C/c2cccs2)SC1=S)NNC(=O)c1ccncc1	none (no result: NPY Y2 blocker)
O=C(Nc1nc2ccccc2n1CCN1CCCC1)c1ccc(Cl)cc1	none
CCCC(=O)NC(=S)Nc1c(C)cc(Br)cc1C	none
O=c1[nH]cc(N(CCO)CCO)c(=O)[nH]1	Wee1 degr inh 9.5 (no result: NPY-Y1 antag, Hsp70 act, NPY Y2 blocker)
CCCCC(=O)Nc1ccc(NC(=S)NC(=O)CCCCl)cc1OC	none
